The source of these data is ChEMBL document CHEMBL1153014, “Synthesis and antimicrobial properties of polymerizable quaternary ammoniums” (Eur J Med Chem, 2009).

Series [1] deals with Pseudomonas aeruginosa. Kind of series: Microbiostatic activity against Pseudomonas aeruginosa ATCC 9027 after 24 hrs by turbidimetric method. The class given is functional. To be noted: ATCC 9027, 24 h. The method, boiled down: (§1)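 Exponential-phase bacteria are grown overnight on TSA, then overnight at 30 °C in M9G (pH 7.0). Suspension is adjusted to OD660 0.05 (about 5·10^6–5·10^7 cfu/mL), verified by plate count. Automated serial dilutions of agent in deionised water are inoculated and incubated 24 h at 30 °C. MIC is the first concentration without turbidity.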

Series [2] deals with Pseudomonas aeruginosa. Kind of series: Microbicidal activity against Pseudomonas aeruginosa ATCC 9027 after 5 days by microtiter plate method. The class given is functional. To be noted: ATCC 9027, 120 h. The method, boiled down:
(§2)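 Bacterial MIC microtiter plates are held 5 days. For each of the three concentrations above the MIC, 100 µL is plated on TSA or SDA plates. MLC is the first concentration showing no growth after subculture.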

Series [3] concerns Aspergillus niger. Kind of series: Microbiostatic activity against Aspergillus niger ATCC 6275 after 72 hrs by turbidimetric method. The series is classed as functional. To be noted: ATCC 6275, 72 h. The essentials: (§3)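 Turbidimetric broth microdilution: automated serial dilutions of agent in sterile deionised water, then inoculation. Spores come from 5–7 day SDA cultures at 25 °C, harvested in M9G (pH 5.0) and gauze-filtered to remove mycelium. Inoculum is set to 5·10^6–5·10^7 spores/mL by counting cell. Incubation is 72 h at 25 °C. MIC is the first concentration with no turbidity.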

Series [4] relates to Candida albicans. The series is described as follows: Microbiostatic activity against Candida albicans ATCC 10231 after 72 hrs by turbidimetric method. The class given is functional. To be noted: ATCC 10231, 72 h. The essentials: as §3
For series [5], the system named is Staphylococcus aureus. Kind of series: Microbiostatic activity against Staphylococcus aureus ATCC 6538 after 24 hrs by turbidimetric method. The class given is functional. To be noted: ATCC 6538, 24 h. The method, boiled down:
as §1

In series [6] the test system is Staphylococcus aureus. The series is described as follows: Microbicidal activity against Staphylococcus aureus ATCC 6538 after 5 days by microtiter plate method. To be noted: ATCC 6538, 120 h. The series is classed as functional. The essentials:
as §2

For series [7], the system named is Aspergillus niger. Kind of series: Microbicidal activity against Aspergillus niger ATCC 6275 after 7 days by microtiter plate method. To be noted: ATCC 6275, 168 h. The class given is functional. The method, boiled down: (§4)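 Fungal MIC microplates are kept 7 days. 100 µL from each of the three concentrations above the MIC is subcultured onto agent-free TSA or SDA plates. MLC is the lowest concentration giving no growth.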

Series [8] is described as follows: Critical micelle concentration by conductimetry. The series is classed as physicochemical.
Series [9] concerns Candida albicans. Kind of series: Microbicidal activity against Candida albicans ATCC 10231 after 7 days by microtiter plate method. The series is classed as functional. To be noted: ATCC 10231, 168 h. The essentials:
as §4

The term MIC denotes the least concentration at which growth counts as inhibited.

For the compound `C=CC(=O)OCC[N+](C)(C)Cc1ccccc1.[Br-]`, the minimal inhibitory concentration (MIC) in [1] was greater than 2000 µM; in series [3], 507 µM; in [4], greater than 2000 µM; in series [5], greater than 2000 µM. Moreover, the MLC in [2] is greater than 2000 µM; in series [6], greater than 2000 µM; in [7], 600 µM; in [9], greater than 2000 µM. The compound also returned a CMC in [8] of 4.6 ×10⁻² mol/L.

On to `C=CC(=O)OCCCCCCCCCCC[N+](C)(C)CCCCCCCCCCCC.[Br-]`, for which the MIC turned out to be 58.4 µM in series [1], 14.8 µM in series [3], 14.8 µM in [4] and 34.7 µM in series [5]. For the same compound, the MLC in series [2] came to 64.7 µM; in series [6] it was 34.7 µM; in series [7], 14.8 µM; in series [9] it was 15.4 µM. Further, the CMC in series [8] was found to be 9.66 ×10⁻⁴ mol/L.

Regarding `C=CC(=O)OCC[N+](C)(C)CCCCCCCCCCCC.[Br-]`, the MIC in series [1] amounted to 71.1 µM; in series [3] it was 63.8 µM; in series [4], 63.8 µM; in series [5] it was 71.1 µM. Also, the MLC in series [2] was 71.1 µM; in series [6], 71.1 µM; in series [7] it was 63.8 µM; in series [9] it was 63.8 µM. The CMC in [8] was 6.45 mM.

As to `C=CC(=O)OCC[N+](C)(C)CCCCCCCCCC.[Br-]`, the MIC in series [1] is 356 µM; in [3], 175 µM; in series [4] it was 278 µM; in [5] it was 356 µM. Moreover, the MLC in series [2] was 416 µM; in series [6], 359 µM; in series [7] it was 280 µM; in series [9], 359 µM. In addition, in series [8], the CMC was found to be 1.16 ×10⁻² mol/L.

Consider `C=CC(=O)OCCCCCCCCCCC[N+](C)(C)Cc1ccccc1.[Br-]`, for which the MIC in [1] worked out at 154 µM; in series [3] it was 154 µM; in series [4] it was 154 µM; in series [5] it was 244 µM. The MLC in series [2] came to 447 µM; in [6] it was 306 µM; in [7], 238 µM; in series [9], 447 µM. In [8], this compound had a CMC of 3.34 ×10⁻² mol/L.

Regarding `C=CC(=O)OCCCCCCCCCCC[N+](C)(C)CCCCCCCCCC.[Br-]`, the MIC in series [1] stood at 79.9 µM; in series [3], 19 µM; in series [4], 19 µM; in series [5], 64.8 µM. Moreover, the MLC is 188 µM in series [2], 72.6 µM in [6], 19.3 µM in [7] and 30.4 µM in [9]. For the same compound, the CMC in [8] was determined as 2.79 mM.

As to `C=CC(=O)OCC[N+](C)(C)CCCCCCCCCCCCCCCC.[Br-]`, the MIC in series [1] was found to be 237 µM; in [3], 237 µM; in [4] it was 24 µM; in [5], 275 µM. The MLC came out at 283 µM in series [2], 283 µM in series [6], 283 µM in series [7] and 24.7 µM in [9]. The compound further displayed a CMC in series [8] of 1.95 mM.

With `C=CC(=O)OCC[N+](C)(C)CCCCCCCCCCCCCC.[Br-]`, the MIC is 112 µM in series [1], 178 µM in [3], 18.1 µM in [4] and 178 µM in [5]. The MLC came out at 114 µM in series [2], 232 µM in series [6], 232 µM in series [7] and 18.4 µM in [9]. The CMC in series [8] was determined as 2.99 mM.

Take `C=CC(=O)OCCCCCCCCCCC[N+](C)(C)CCCCCCCCCCCCCC.[Br-]`: the MIC stood at 44.8 µM in series [1], 24.9 µM in series [3], 16.8 µM in [4] and 104 µM in series [5]. For the same compound, the MLC turned out to be 103 µM in [2], 164 µM in series [6], 24.9 µM in series [7] and 16.8 µM in series [9]. The compound further registered a CMC in series [8] of 4.68 ×10⁻⁴ mol/L.

`C=CC(=O)OCCCCCCCCCCC[N+](C)(C)CCCCCCCCCCCCCCCC.[Br-]`: the MIC in series [1] was found to be 132 µM; in series [3] it was 31.4 µM; in series [4] it was 27.1 µM; in [5] it was 209 µM. Moreover, the MLC in series [2] worked out at 317 µM; in series [6] it was 274 µM; in series [7] it was 40.4 µM; in series [9] it was 40.4 µM. The same compound came in with a CMC in [8] of 1.66 ×10⁻⁴ mol/L.
